Test: Paroxetine drug interaction study: eliglustat pharmacokinetics in healthy adults
Type: in vivo, human
Details: for AUC: AUC0-τ; for AUC / AUC(0-inf) / Cmax: mean (SD); for AUC(0-inf): AUC0-∞
In short: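 Open-label, fixed-sequence study in healthy CYP2D6 non-poor metabolizers. Oral test compound 84 mg, fasted: single dose Day 1, BID Days 2–8, then BID with a strong CYP2D6 inhibitor 30 mg QD Days 9–18. Plasma sampled to 36 h Day 1, 12 h Day 8, 72 h Day 18, plus pre-dose samples. LC-MS/MS, LLOQ 0.5 ng/mL. Non-compartmental PK, tmax as median (min, max); ratios from log-transformed mixed-effects model.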

[1] = CYP2D6 EMs only, eliglustat 84 mg BID with paroxetine 30 mg QD
[2] = CYP2D6 non-PMs, eliglustat 84 mg BID with paroxetine 30 mg QD

With CCCCCCCC(=O)N[C@H](CN1CCCC1)[C@H](O)c1ccc2c(c1)OCCO2 [eliglustat] the “increase in eliglustat AUC0-τ compared to eliglustat alone” value [1] was 8.4 fold, the “increase in eliglustat Cmax compared to eliglustat alone” value [1] was 7.0 fold and the “increase in eliglustat AUC0-τ (exposure) compared to eliglustat alone” value [2] was 8.9 fold. The “increase in eliglustat Cmax compared to eliglustat alone” value [2] was 7.3 fold, the “Ratio (%) of geometric least squares mean, AUC0-t” value (all subjects, multiple dose, test 30 mg paroxetine oral QD + 84 mg eliglustat oral BID (N = 33) vs reference 84 mg eliglustat oral BID alone (N = 34), 0 to 12 h) was 8.93% and the “Ratio (%) of geometric least squares mean, Cmax” value (all subjects, multiple dose, test 30 mg paroxetine oral QD + 84 mg eliglustat oral BID (N = 33) vs reference 84 mg eliglustat oral BID alone (N = 36)) was 7.31%. The Tmax (eliglustat 84 mg BID, Days 2 to 8, all (N = 36), median (minimum, maximum)) was 2.0 (0.5–3.0) h, the Tmax (human, plasma, oral, 84 mg) was 2 h and the half-life (human, plasma, oral, 84 mg) was 4.2 h. It also gave an AUC (human, plasma, oral, 84 mg, eliglustat 84 mg BID, Days 2 to 8, CYP2D6 EMs only (N = 33), 0 to 12 h) of 120 ng·h/mL, an AUC (human, plasma, oral, 84 mg, eliglustat 84 mg BID, Days 2 to 8, all (N = 34), 0 to 12 h) of 120 ng·h/mL and an AUC(0-inf) (human, plasma, oral, 84 mg, eliglustat 84 mg single dose, Day 1, CYP2D6 EMs only (N = 28)) of 77.4 ng·h/mL. It also gave an AUC(0-inf) (human, plasma, oral, 84 mg, eliglustat 84 mg single dose, Day 1, all (N = 30)) of 78.1 ng·h/mL, a Cmax (human, plasma, oral, 84 mg, eliglustat 84 mg BID, Days 2 to 8, CYP2D6 EMs only (N = 33)) of 19.4 ng/mL and a Cmax (human, plasma, oral, 84 mg, eliglustat 84 mg BID, Days 2 to 8, all (N = 36)) of 19.3 ng/mL. The Cmax (human, plasma, oral, 84 mg, eliglustat 84 mg single dose, Day 1, CYP2D6 EMs only (N = 33)) was 10.9 ng/mL, the Cmax (human, plasma, oral, 84 mg, eliglustat 84 mg single dose, Day 1, all (N = 36)) was 10.7 ng/mL and the AUC (human, plasma, oral, eliglustat 84 mg BID + paroxetine 30 mg QD, Days 9 to 18, CYP2D6 EMs only (N = 30), 0 to 12 h) was 847 ng·h/mL. For the same compound, the Cmax (human, plasma, oral, eliglustat 84 mg BID + paroxetine 30 mg QD, Days 9 to 18, CYP2D6 EMs only (N = 30)) was 110 ng/mL and the Cmax (human, plasma, oral, eliglustat 84 mg BID + paroxetine 30 mg QD, Days 9 to 18, all (N = 33)) was 110 ng/mL.

From article PMC6976987 (Molecular Genetics and Metabolism Reports, 2020)
